From ChEMBL document CHEMBL1144910, “S-acyl-2-thioethyl aryl phosphotriester derivatives of AZT: synthesis, antiviral activity, and stability study” (J Med Chem, 2003)

Legend:
CCRF-CEM [1] = assay: Effective concentration required to inhibit the replication of HIV-1 by 50% in CEM/TK cells; format: functional, cell-based; conditions: Homo sapiens
Method in brief: (§1)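 Cells infected with HIV-1; EC50 is the concentration inhibiting viral replication by 50%. Values are averages of at least three separate experiments, with variation below ±10%.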

MT4 [2] = assay: Effective concentration required to inhibit the replication of HIV-1 by 50% in MT-4 cells; format: functional, cell-based; conditions: Homo sapiens; method in brief: as §1
[3] = In vitro Apparent partition coefficients of mixed aryl phosphodiester was determined; format: physicochemical; conditions: octanol/water
Method in brief: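 Apparent log P by an adapted shake-flask method, partitioning between 1-octanol and 0.02 M potassium phosphate buffer at pH 7.2. Each compound was run in triplicate.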

CEM-SS [4] = assay: Effective concentration required to inhibit the replication of HIV-1 by 50% in CEM-SS cells; format: functional, cell-based; conditions: Homo sapiens; method in brief: as §1
MT4 [5] = assay: Cytotoxic concentration required to reduce the viability […] by 50% MT-4 cells; format: functional; conditions: Homo sapiens
Method in brief: (§2)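 Viability measured in uninfected cells of each line; CC50 is the concentration reducing viability by 50%. Values are averages of at least three separate experiments, with variation under standard operating procedures below ±10%.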

CEM-SS [6] = assay: Cytotoxic concentration required to reduce the viability […] by 50% in CEM-SS cells; format: functional; conditions: Homo sapiens; method in brief: as §2
CCRF-CEM [7] = assay: Cytotoxic concentration required to reduce the viability […] by 50% in CEM/TK cells; format: functional; conditions: Homo sapiens; method in brief: as §2
[8] = Half-life was determined for the compound in cell extracts pre-incubated with EDTA; format: ADME
[9] = Half-life was determined for the compound in cell extracts (CE); format: ADME
Method in brief: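 Total CEM-SS cell extracts, 37 °C, phosphotriester at 50 µM initial concentration. Samples analysed by on-line ISRP-cleaning HPLC (C18, acetonitrile gradient in 20 mM triethylammonium acetate pH 6.9, 267 nm). Products identified by HPLC-ESI-MS and/or co-injection. Relative amounts taken from peak areas. Half-lives derived from pseudo-first-order rate constants fitted by mono- or polyexponential regression.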

[10] = Half-life was determined for the compound in heat inactivated cell extracts; stable; format: ADME
[11] = Half-life was determined for the compound in cell extracts pre-incubated with EDTA; stable; format: ADME

Compound | EC50 (CCRF-CEM [1]) | EC50 (MT4 [2]) | logD [3] | EC50 (CEM-SS [4]) | CC50 (MT4 [5]) | CC50 (CEM-SS [6]) | CC50 (CCRF-CEM [7]) | half-life [8] | half-life [9] | T1/2 [10] | T1/2 [11]
Cc1cn([C@H]2C[C@H](N=[N+]=[N-])[C@@H](COP(=O)(OCCSC(=O)C(C)(C)C)Oc3ccc(C[C@H]4COC(C)(C)N4C(=O)OC(C)(C)C)cc3)O2)c(=O)[nH]c1=O (stereo not given in full) | 9 µM | 0.098 µM | 3.7 | 0.031 µM | > 10 µM | > 10 µM | > 10 µM | – | – | – | –
CC(=O)N[C@@H](Cc1ccc(OP(=O)(O)OC[C@H]2O[C@@H](n3cc(C)c(=O)[nH]c3=O)C[C@@H]2N=[N+]=[N-])cc1)C(N)=O.Cl | – | – | – | – | – | – | – | 166 h | 19.3 h | stable | –
Cc1cn([C@H]2C[C@H](N=[N+]=[N-])[C@@H](COP(=O)(O)Oc3ccc(C[C@H](N)C(=O)O)cc3)O2)c(=O)[nH]c1=O.Cl | – | – | – | – | – | – | – | – | 12.8 h | stable | stable
Cc1cn([C@H]2C[C@H](N=[N+]=[N-])[C@@H](COP(=O)(OCCSC(=O)C(C)(C)C)Oc3ccc(C[C@H](N)C(N)=O)cc3)O2)c(=O)[nH]c1=O (stereo not given in full) | 4 µM | 0.016 µM | 1.27 | 0.002 µM | > 10 µM | > 10 µM | > 10 µM | – | – | – | –
Cc1cn([C@H]2C[C@H](N=[N+]=[N-])[C@@H](COP(=O)(OCCSC(=O)C(C)(C)C)Oc3ccc(C[C@@H](CO)NC(=O)OC(C)(C)C)cc3)O2)c(=O)[nH]c1=O (stereo not given in full) | 4 µM | 0.044 µM | 2.5 | 0.017 µM | > 10 µM | – | > 10 µM | – | – | – | –
Cc1cn([C@H]2C[C@H](N=[N+]=[N-])[C@@H](COP(=O)(OCCSC(=O)C(C)(C)C)Oc3ccc(C[C@H](N)C(=O)O)cc3)O2)c(=O)[nH]c1=O (stereo not given in full) | 29 µM | 0.075 µM | 0.25 | 0.006 µM | > 10 µM | > 100 µM | > 100 µM | – | – | – | –
CC(=O)N(C(=O)OC(C)(C)C)[C@@H](Cc1ccc(OP(=O)(OCCSC(=O)C(C)(C)C)OC[C@H]2O[C@@H](n3cc(C)c(=O)[nH]c3=O)C[C@@H]2N=[N+]=[N-])cc1)C(=O)N(C(=O)OC(C)(C)C)C(=O)OC(C)(C)C (stereo not given in full) | 6 µM | 0.032 µM | 5.8 | 0.015 µM | > 10 µM | > 10 µM | > 10 µM | – | – | – | –
Cc1cn([C@H]2C[C@H](N=[N+]=[N-])[C@@H](COP(=O)(O)Oc3ccc(C[C@H](N)CO)cc3)O2)c(=O)[nH]c1=O.Cl | – | – | – | – | – | – | – | – | 68 h | stable | stable
Cc1cn([C@H]2C[C@H](N=[N+]=[N-])[C@@H](CO)O2)c(=O)[nH]c1=O [ZIDOVUDINE] | > 100 µM | – | 0.06 | 0.003 µM | > 100 µM | > 100 µM | > 100 µM | – | – | – | –
Cc1cn([C@H]2C[C@H](N=[N+]=[N-])[C@@H](COP(=O)(OCCSC(=O)C(C)(C)C)Oc3ccc(C[C@H](NC(=O)OC(C)(C)C)C(=O)N(C(=O)OC(C)(C)C)C(=O)OC(C)(C)C)cc3)O2)c(=O)[nH]c1=O (stereo not given in full) | 4 µM | 0.034 µM | 5 | 0.049 µM | > 10 µM | > 10 µM | > 10 µM | – | – | – | –
CC(=O)N[C@@H](Cc1ccc(OP(=O)(OCCSC(=O)C(C)(C)C)OC[C@H]2O[C@@H](n3cc(C)c(=O)[nH]c3=O)C[C@@H]2N=[N+]=[N-])cc1)C(N)=O (stereo not given in full) | 8 µM | 0.066 µM | 1.52 | 0.082 µM | > 10 µM | > 10 µM | > 10 µM | – | – | – | –
Cc1cn([C@H]2C[C@H](N=[N+]=[N-])[C@@H](COP(=O)(OCCSC(=O)C(C)(C)C)Oc3ccc(C[C@H](N)CO)cc3)O2)c(=O)[nH]c1=O (stereo not given in full) | 7 µM | 0.018 µM | 0.64 | 0.007 µM | > 100 µM | > 100 µM | > 100 µM | – | – | – | –
